pKi: −log10 of the molar value. Several values for one entry are separate records, joined by “and”; a condition that tells them apart may be missing. Equal entries are not always repeated.

The target of assay [1] is T1, 5-hydroxytryptamine receptor 1A (Rattus norvegicus, UniProt P19327).
T1 sequence (P19327 whole entry): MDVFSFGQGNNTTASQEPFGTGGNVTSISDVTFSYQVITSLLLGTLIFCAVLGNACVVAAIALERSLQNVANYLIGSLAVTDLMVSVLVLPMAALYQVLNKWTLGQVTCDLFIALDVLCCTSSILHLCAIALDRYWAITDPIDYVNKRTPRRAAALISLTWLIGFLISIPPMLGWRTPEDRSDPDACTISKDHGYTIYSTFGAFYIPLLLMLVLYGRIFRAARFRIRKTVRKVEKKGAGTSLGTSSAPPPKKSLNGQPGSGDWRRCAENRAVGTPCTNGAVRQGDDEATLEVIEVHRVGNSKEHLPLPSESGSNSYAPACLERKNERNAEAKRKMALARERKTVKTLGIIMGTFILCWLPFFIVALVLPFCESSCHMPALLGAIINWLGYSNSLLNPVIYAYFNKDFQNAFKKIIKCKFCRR
In words: Binding affinity against rat hippocampal 5-hydroxytryptamine 1A (5-HT1A) receptor determined using [3H]8-OH-DPAT as radioligand. Format: tissue-based, Hippocampus.

Assay [2] concerns the target T2, 5-hydroxytryptamine receptor 1A (Rattus norvegicus) (UniProt P19327).
T2 sequence (whole entry): T1 sequence (P19327 whole entry)
In words: Effect on 5-hydroxytryptamine 1A receptor mediated inhibition of VIP-stimulated cAMP production at dose of 50 uM. As to conditions: values are per cent of control. The class given is functional. The method, boiled down: (§1)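 GH4ZD10 cells expressing rat 5-HT1A receptors, detached with EDTA-supplemented Ca/Mg-free EBSS and resuspended in Ham's F10 with 0.01% ascorbic acid and 0.1 mM IBMX. Preincubated 1 h at 37 °C, then 0.8-1.5×10^6 cells/mL incubated 20 min at 37 °C with VIP (39 nM final) plus compounds. Duplicate samples stopped by boiling. cAMP measured in triplicate by protein-binding assay. Results are given as % of the VIP-stimulated response.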

The target of assay [3] is T2, 5-hydroxytryptamine receptor 1A (Rattus norvegicus). In words: Effect on 5-hydroxytryptamine 1A receptor mediated inhibition of VIP-stimulated cAMP production at dose of 0.1 uM + 1 uM 5-HT. The class given is functional. As to conditions: values are per cent of control. Put shortly:
(§2)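 GH4ZD10 cells expressing rat 5-HT1A receptors were detached with EBSS plus 1 mM EDTA and resuspended to ~1×10^7 cells/mL in Ham's F10 with 0.01% ascorbic acid and 0.1 mM IBMX. After 1 h preincubation at 37 °C they were diluted to 0.8-1.5×10^6 cells/mL, then incubated 20 min at 37 °C with VIP (39 nM final) plus compound, alone or with 5-HT, in duplicate. The reaction was stopped by boiling. cAMP was measured in triplicate by protein-binding assay and expressed as % of the VIP-stimulated response.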
Background: cAMP levels reflect the balance of adenylyl cyclase and phosphodiesterase activity.

The target is the same in assay [4]. Kind of assay: Effect on 5-hydroxytryptamine 1A receptor mediated inhibition of VIP-stimulated cAMP production at dose of 1 uM. The class given is functional. As to conditions: values are per cent of control. The method, boiled down: as §2
Assay [5] has the same target. In words: Effect on 5-hydroxytryptamine 1A receptor mediated inhibition of VIP-stimulated cAMP production at dose of 1 uM+ 50 uM 5-HT. As to conditions: values are per cent of control. Format: functional. The method, boiled down: as §1
For assay [6] the target is unchanged. As to conditions: 0.05 uM.
Assay [7] shares this target. In words: (§3) Effect on 5-hydroxytryptamine 1A receptor mediated inhibition of VIP-stimulated cAMP production at dose of 0.1 uM + 10 uM 5-HT. The class given is functional. As to conditions: values are per cent of control. The method, boiled down:
as §2

Assay [8] shares this target. In words: Effect against 5-hydroxytryptamine 1A receptor mediated inhibition of VIP-stimulated cAMP production at 0.1 uM dose. The class given is functional. As to conditions: values are per cent of control. The method, boiled down:
as §2

For assay [9] the target is unchanged. Kind of assay: Effect on 5-hydroxytryptamine 1A receptor mediated inhibition of VIP-stimulated cAMP production at dose of 10 uM. Format: functional. As to conditions: values are per cent of control. The method, boiled down: as §2
Assay [10] has the same target. Kind of assay: Effect on 5-hydroxytryptamine 1A receptor mediated inhibition of VIP-stimulated cAMP production at dose of 30 uM. The class given is functional. As to conditions: values are per cent of control. Put shortly:
as §2

For assay [11] the target is unchanged. In words: Effect on 5-hydroxytryptamine 1A receptor mediated inhibition of VIP-stimulated cAMP production at dose of 0.05 uM. The class given is functional. As to conditions: values are per cent of control. The method, boiled down:
as §1

For assay [12] the target is unchanged. In words: Effect on 5-hydroxytryptamine 1A receptor mediated inhibition of VIP-stimulated cAMP production at dose of 10 uM+ 10 uM 5-HT. The class given is functional. As to conditions: values are per cent of control. Put shortly: as §1
For assay [13] the target is unchanged. In words: Effect on 5-hydroxytryptamine 1A receptor mediated inhibition of VIP-stimulated cAMP production at dose of 1 uM+ 1 uM 5-HT. The class given is functional. As to conditions: values are per cent of control. The method, boiled down:
as §1

For assay [14] the target is unchanged. Kind of assay: Effect on 5-hydroxytryptamine 1A receptor mediated inhibition of VIP-stimulated cAMP production at dose of 50 uM+ 50 uM 5-HT. As to conditions: values are per cent of control. The class given is functional. Put shortly:
as §1

Assay [15] shares this target. As to conditions: 1 uM.
The target is the same in assay [16]. In words: Effect on 5-hydroxytryptamine 1A receptor mediated inhibition of VIP-stimulated cAMP production at dose of 0+ 1 uM 5-HT. As to conditions: values are per cent of control. The class given is functional. Put shortly: as §1
For assay [17] the target is unchanged. The description is as §3. Format: functional. As to conditions: values are per cent of control. Put shortly:
as §1
This is another data set of the same source.

Assay [18] has the same target. Kind of assay: Effect on 5-hydroxytryptamine 1A receptor mediated inhibition of VIP-stimulated cAMP production at dose of 0.1 uM + 0.1 uM 5-HT. The class given is functional. As to conditions: values are per cent of control. The method, boiled down: as §1
Assay [19] has the same target. In words: Effect on 5-hydroxytryptamine 1A receptor mediated inhibition of VIP-stimulated cAMP production at dose of 1 uM+ 0.1 uM 5-HT. Format: functional. As to conditions: values are per cent of control. Put shortly: as §1
Assay [20] has the same target. Kind of assay: Effect on 5-hydroxytryptamine 1A receptor mediated inhibition of VIP-stimulated cAMP production at dose of 1 uM+ 10 uM 5-HT. Format: functional. As to conditions: values are per cent of control. Put shortly:
as §2

One may read the pKi as −log10 of the Ki, conventionally taken in molar units. Higher therefore signals a small Ki. `CCCN(CCCCN1C(=O)CC2(CCCC2)CC1=O)[C@H]1CCc2c(F)ccc(OC)c2C1` showed a negative-log Ki (pKi) in assay [1] of 8.31. Besides, the response, % of control turned out to be 39% in assay [2]; 50% in assay [3]; 79% in assay [4]; 41% in assay [5]; 87% in assay [6].

With `CCCN(CCC)[C@@H]1CCc2c(F)ccc(-c3ccco3)c2C1`, the response, % of control in [7] was 61%; in assay [8], 106% and 98%; in assay [3], 60%; in [9], 84%; in [4], 97%; in assay [10], 79%.

`CCCN(CCCCN1C(=O)CC2(CCCC2)CC1=O)[C@H]1CCc2c(F)ccc(C(C)=O)c2C1` had a negative-log Ki (pKi) in assay [1] of 7.86. In addition, the response, % of control stood at 93% in [2]; 104% in assay [11]; 70% in [3]; 109% in assay [9]; 102% in assay [12]; 97% in assay [4]. Besides, the response, % of control in assay [13] and in assay [14] was 91% each time.

For `CCCN(CCC)[C@H]1CCc2c(F)ccc(O)c2C1`, in assay [1], the pKi was 7.61. For the same molecule, the response, % of control in assay [8] was determined as 94%; in assay [3] it was 57%; in assay [9] it was 100%; in assay [15] it was 100%.

`CCCN(CCCCN1C(=O)CC2(CCCC2)CC1=O)[C@@H]1CCc2c(F)ccc(-c3ccco3)c2C1` had a pKi in [1] of 8.96. Besides, the response, % of control worked out at 62% in [16]; 54% in [17]; 57% in [18]; 60% in [4]; 60% in [13].

Molecule `CCCN(CCCCN1C(=O)CC2(CCCC2)CC1=O)[C@H]1CCc2c(F)ccc(-c3ccco3)c2C1` showed a pKi in assay [1] of 8.12. The response, % of control in assay [3] was 62%; in assay [19], 58% and 66%; in assay [20], 68%.

The values are drawn from ChEMBL document CHEMBL1129431, “Derivatives of (R)- and (S)-5-fluoro-8-hydroxy-2-(dipropylamino)tetralin: synthesis and interactions with 5-HT1A receptors” (J Med Chem, 1996).
